Test results reported in ChEMBL document CHEMBL2439991, “Restraining the flexibility of the central linker in terameprocol results in constrained analogs with improved growth inhibitory activity” (Bioorg Med Chem Lett, 2013).
pIC50: −log10 of the molar value.

Key:
HeLa = experiment: Cytotoxicity against human HeLa cells after 72 hrs by MTT assay; format: functional
Procedure, shortened: (§1)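 MTT redox read-out; absorbance taken at 0 h (T0) and after 72 h exposure, with untreated cells as control (C). GI50 solved from (T − T0)/(C − T0) = 50%, i.e. viability halved relative to untreated after correction for time-zero cell count.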

BXPC-3 = experiment: Cytotoxicity against human BxPC3 cells after 72 hrs by MTT assay; format: functional; settings: BXPC-3, 72 h; procedure, shortened: as §1
T47D = experiment: Cytotoxicity against human T47D cells after 72 hrs by MTT assay; format: functional; procedure, shortened: as §1
[1] = Cytotoxicity against human U87 cells after 72 hrs by MTT assay; format: functional, U-87MG ATCC; settings: U-87 MG; procedure, shortened: as §1
T98G = experiment: Cytotoxicity against human T98G cells after 72 hrs by MTT assay; format: functional; procedure, shortened: as §1
786-0 = experiment: Cytotoxicity against human 786-0 cells after 72 hrs by MTT assay; format: functional; settings: 786-0, 72 h; procedure, shortened: as §1
NCI-H69 [2] = experiment: Cytotoxicity against human H69 cells; format: functional, cell-based
NCI-H69 [3] = experiment: Ratio of NDGA IC50 to compound IC50 for human H69 cells; format: functional

COc1ccc(CCNS(=O)(=O)c2ccc(OC)c(OC)c2)cc1OC
GI50 (HeLa): > 100 µM
GI50 (BXPC-3): > 100 µM
GI50 (T47D): > 100 µM
GI50 [1]: > 100 µM
GI50 (T98G): > 100 µM
GI50 (786-0): > 100 µM

COc1ccc(C(=O)N2CCc3cc(OC)c(OC)cc3C2)cc1OC
GI50 (HeLa): 8.23 µM
GI50 (BXPC-3): 13.6 µM
GI50 (T47D): 11.9 µM
GI50 [1]: 20.6 µM
GI50 (T98G): 10.1 µM
GI50 (786-0): 24.1 µM

COc1ccc(CNC(=O)NCc2ccc(OC)c(OC)c2)cc1OC
GI50 (HeLa): > 100 µM
GI50 (BXPC-3): > 100 µM
GI50 (T47D): > 100 µM
GI50 [1]: > 100 µM
GI50 (T98G): > 100 µM
GI50 (786-0): > 100 µM

COc1ccc(C2NCCc3cc(OC)c(OC)cc32)cc1OC (stereo not drawn)
GI50 (HeLa): 57.6 µM
GI50 (BXPC-3): > 100 µM
GI50 (T47D): > 100 µM
GI50 [1]: > 100 µM
GI50 (T98G): > 100 µM
GI50 (786-0): > 100 µM

COc1ccc(NS(=O)(=O)c2ccc(OC)c(OC)c2)cc1OC
GI50 (HeLa): > 100 µM
GI50 (BXPC-3): > 100 µM
GI50 (T47D): > 100 µM
GI50 [1]: > 100 µM
GI50 (T98G): > 100 µM
GI50 (786-0): > 100 µM

COc1ccc(C2=NCCc3cc(OC)c(OC)cc32)cc1OC
GI50 (HeLa): 79.3 µM
GI50 (BXPC-3): > 100 µM
GI50 (T47D): > 100 µM
GI50 [1]: > 100 µM
GI50 (T98G): > 100 µM
GI50 (786-0): > 100 µM

COc1ccc(NC(=O)c2ccc(OC)c(OC)c2)cc1OC
GI50 (HeLa): > 100 µM
GI50 (BXPC-3): > 100 µM
GI50 (T47D): > 100 µM
GI50 [1]: > 100 µM
GI50 (T98G): > 100 µM
GI50 (786-0): > 100 µM

COc1ccc(CCNC(=O)c2ccc(OC)c(OC)c2)cc1OC
GI50 (HeLa): > 100 µM
GI50 (BXPC-3): > 100 µM
GI50 (T47D): > 100 µM
GI50 [1]: > 100 µM
GI50 (T98G): > 100 µM
GI50 (786-0): > 100 µM

COc1ccc(CCNC(=O)Cc2ccc(OC)c(OC)c2)cc1OC
GI50 (HeLa): > 100 µM
GI50 (BXPC-3): > 100 µM
GI50 (T47D): > 100 µM
GI50 [1]: > 100 µM
GI50 (T98G): > 100 µM
GI50 (786-0): > 100 µM

COc1ccc(CNS(=O)(=O)c2ccc(OC)c(OC)c2)cc1OC
GI50 (HeLa): > 100 µM
GI50 (BXPC-3): > 100 µM
GI50 (T47D): > 100 µM
GI50 [1]: > 100 µM
GI50 (T98G): > 100 µM
GI50 (786-0): > 100 µM

COc1ccc(CC(=O)N2CCc3cc(OC)c(OC)cc3C2)cc1OC
GI50 (HeLa): > 100 µM
GI50 (BXPC-3): > 100 µM
GI50 (T47D): > 100 µM
GI50 [1]: > 100 µM
GI50 (T98G): > 100 µM
GI50 (786-0): > 100 µM

COc1ccc(S(=O)(=O)N2CCc3cc(OC)c(OC)cc3C2)cc1OC
GI50 (HeLa): > 50 µM
GI50 (BXPC-3): > 50 µM
GI50 (T47D): > 50 µM
GI50 [1]: > 50 µM
GI50 (T98G): > 50 µM
GI50 (786-0): > 50 µM

COc1ccc(CN2CCc3cc(OC)c(OC)cc3C2)cc1OC
GI50 (HeLa): 55.9 µM
GI50 (BXPC-3): > 100 µM
GI50 (T47D): 45.4 µM
GI50 [1]: > 100 µM
GI50 (T98G): > 100 µM
GI50 (786-0): > 100 µM

COc1ccc(C(=O)C2=NCCc3cc(OC)c(OC)cc32)cc1OC
GI50 (HeLa): 16.9 µM
GI50 (BXPC-3): 26.3 µM
GI50 (T47D): 16.1 µM
GI50 [1]: > 100 µM
GI50 (T98G): > 100 µM
GI50 (786-0): > 100 µM

COc1ccc(/C=C/C(=O)NCc2ccc(OC)c(OC)c2)cc1OC
GI50 (HeLa): > 75 µM
GI50 (BXPC-3): > 75 µM
GI50 (T47D): > 100 µM
GI50 [1]: 57.1 µM
GI50 (T98G): 70.3 µM
GI50 (786-0): 68.4 µM

COc1ccc(CNC(=O)c2ccc(OC)c(OC)c2)cc1OC
GI50 (HeLa): > 100 µM
GI50 (BXPC-3): > 100 µM
GI50 (T47D): > 100 µM
GI50 [1]: > 100 µM
GI50 (T98G): > 100 µM
GI50 (786-0): > 100 µM

COc1ccc(CC(=O)Nc2ccc(OC)c(OC)c2)cc1OC
GI50 (HeLa): > 100 µM
GI50 (BXPC-3): > 100 µM
GI50 (T47D): > 100 µM
GI50 [1]: > 100 µM
GI50 (T98G): > 100 µM
GI50 (786-0): > 100 µM

COc1ccc(CNC(=O)Cc2ccc(OC)c(OC)c2)cc1OC
GI50 (HeLa): > 100 µM
GI50 (BXPC-3): > 100 µM
GI50 (T47D): > 100 µM
GI50 [1]: > 100 µM
GI50 (T98G): > 100 µM
GI50 (786-0): > 100 µM

COc1ccc(NC(=O)Nc2ccc(OC)c(OC)c2)cc1OC
GI50 (HeLa): > 50 µM
GI50 (BXPC-3): > 50 µM
GI50 (T47D): > 50 µM
GI50 [1]: > 50 µM
GI50 (T98G): > 50 µM
GI50 (786-0): > 50 µM

COc1ccc(CNC(=O)Nc2ccc(OC)c(OC)c2)cc1OC
GI50 (HeLa): > 100 µM
GI50 (BXPC-3): > 100 µM
GI50 (T47D): > 100 µM
GI50 [1]: > 100 µM
GI50 (T98G): > 100 µM
GI50 (786-0): > 100 µM

COc1ccc(/C=C/C=C/c2ccc(OC)c(OC)c2)cc1OC
GI50 (HeLa): > 100 µM
GI50 (BXPC-3): 3.41 µM
GI50 (T47D): > 100 µM
GI50 [1]: > 100 µM
GI50 (T98G): > 100 µM
GI50 (786-0): 2.67 µM

COc1ccc(/C=C/C(=O)Nc2ccc(OC)c(OC)c2)cc1OC
GI50 (HeLa): > 50 µM
GI50 (BXPC-3): > 50 µM
GI50 (T47D): > 50 µM
GI50 [1]: > 50 µM
GI50 (T98G): > 50 µM
GI50 (786-0): > 50 µM

Oc1ccc(CCCCc2ccc(O)c(O)c2)cc1O
pIC50 (NCI-H69 [2]): 6.52
Ratio IC50 (NCI-H69 [3]): 10

COc1ccc(/C=C2/CCc3cc(OC)c(OC)cc32)cc1OC (mixture of isomers)
GI50 (HeLa): > 25 µM
GI50 (BXPC-3): 8.1 µM
GI50 (T47D): 4.24 µM
GI50 [1]: > 25 µM
GI50 (T98G): > 25 µM
GI50 (786-0): 5.5 µM

COc1ccc([C@H]2O[C@H](c3ccc(OC)c(OC)c3)[C@@H](C)[C@H]2C)cc1OC [GANSCHISANDRINE]
GI50 (HeLa): > 75 µM
GI50 (BXPC-3): 17.2 µM
GI50 (T47D): 4.4 µM
GI50 [1]: > 75 µM
GI50 (T98G): 58.3 µM
GI50 (786-0): > 75 µM

CC(Cc1ccc(O)c(O)c1)C(C)Cc1ccc(O)c(O)c1 (stereo not drawn) [NORDIHYDROGUAIARETIC ACID]
pIC50 (NCI-H69 [2]): 5.36

COc1ccc(C[C@@H](C)[C@@H](C)Cc2ccc(OC)c(OC)c2)cc1OC [TERAMEPROCOL]
GI50 (HeLa): > 50 µM
GI50 (BXPC-3): 17.1 µM
GI50 (T47D): 5.36 µM
GI50 [1]: > 50 µM
GI50 (T98G): > 50 µM
GI50 (786-0): 4.54 µM
